Measurements pooled from the literature.
Protocols differ between the studies behind these lines.
Target: Phosphatidylinositol 5-phosphate 4-kinase type-2 beta (PIP4K2B, Homo sapiens, UniProt P78356)
Sequence (P78356 1-416, as in one of the studies): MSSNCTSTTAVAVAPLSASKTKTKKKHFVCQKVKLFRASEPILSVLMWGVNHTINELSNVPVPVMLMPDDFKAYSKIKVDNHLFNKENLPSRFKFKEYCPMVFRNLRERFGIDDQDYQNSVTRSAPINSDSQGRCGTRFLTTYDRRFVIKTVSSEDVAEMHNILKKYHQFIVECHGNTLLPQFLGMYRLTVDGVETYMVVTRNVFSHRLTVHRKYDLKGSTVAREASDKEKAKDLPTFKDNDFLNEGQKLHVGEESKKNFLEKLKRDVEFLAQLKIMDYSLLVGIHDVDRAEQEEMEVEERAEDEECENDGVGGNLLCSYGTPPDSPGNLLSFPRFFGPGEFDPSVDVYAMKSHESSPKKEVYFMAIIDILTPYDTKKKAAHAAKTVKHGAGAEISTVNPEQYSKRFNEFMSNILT

`c1cncc(-c2cccc(Nc3nccc(NC4CCCCC4)n3)c2)c1` has a remaining binding of 27% (binding, competition with immobilised ligand; 10 µM).
The remaining binding of `c1cnn2ncc(-c3ccnc(N4CCC45COC5)n3)c2c1` is reported as 58% (binding; 1 µM).
`O=C(c1ccc(Nc2ncc(Cl)c(-c3ccc(Cl)s3)n2)cc1)N1CCC(N2CCCC2)CC1` has a remaining binding of 1.9% (binding, competition with immobilised ligand; 1 µM).
`CN(C)c1nccc(-c2cnn3ncccc23)n1` has a remaining binding of 100% (binding; 1 µM).
With `C[C@@H](c1ccc(-n2cnc3c(N)ncnc32)cc1)N1CCc2nn(C)c(Cc3ccccc3)c2C1=O` the remaining binding was 69% (binding, competition with immobilised ligand; 0.1 µM).
`O=C(c1ccc(Nc2nccc(-c3cc4ccccc4s3)n2)cc1)N1CCC(N2CCCC2)CC1` has a remaining binding of 11% (binding, competition with immobilised ligand; 1 µM).
`COc1cnc(Nc2cccc(S(N)(=O)=O)c2)nc1N1CCN(c2ccccc2)CC1` has a remaining binding of 100% (binding, competition with immobilised ligand; 1 µM).
`NS(=O)(=O)c1cc(NC(=O)Cc2ccccc2)ccc1Oc1cccc(Cl)c1` gave a remaining binding of 89% (cell-free assay, competition with immobilised ligand; 1 µM).
With `O=C(NCC1CCOCC1)c1n[nH]cc1NC(=O)c1c(F)cccc1F` the remaining binding was 100% (binding, competition with immobilised ligand; 1 µM).
The remaining binding of `O=C(NCCCN1CCOCC1)c1ccc(Nc2nccc(-c3cc4ccccc4s3)n2)cc1` is reported as 11% (binding, competition with immobilised ligand; 1 µM).
The remaining binding of `C[C@@H](c1cccc(C#N)c1)n1cc(Cl)cc(C(N)=O)c1=N` is reported as 73% (cell-free assay, competition with immobilised ligand; 1 µM).
With `N[C@H]1CCN(c2nccc(-c3cnn4ncccc34)n2)C1` the remaining binding was 100% (binding; 1 µM).
`COc1ccc2c(c1)O[C@H](c1ccc(OC)c(OC)c1)C[C@@H]2NC(=O)C1(c2ccc3c(c2)OC(F)(F)O3)CC1` has a remaining binding of 80% (cell-free assay, competition with immobilised ligand; 1 µM).
`CN(CCCC(F)(F)F)c1nccc(-c2cnn3ncccc23)n1` has a remaining binding of 57% (binding; 1 µM).
`CCOCCn1cc(C(=O)Nc2ccc(-n3nc(-c4cccnc4)cc3C(F)(F)F)cn2)ccc1=O` has a remaining binding of 68% (cell-free assay, competition with immobilised ligand; 1 µM).
`CN(C)c1nccc(-c2cnc3ncccn23)n1` gave a remaining binding of 100% (binding; 1 µM).
For `COc1cnc(Nc2cccc(S(N)(=O)=O)c2)nc1N1CCN(c2ccccc2)C(=O)C1`, the remaining binding was 100% (binding, competition with immobilised ligand; 1 µM).
With `Cc1cc(C)c(-n2ccn3nc(-c4cccnc4)cc23)cc1NC(=O)c1cc(C#N)cc(S(F)(F)(F)(F)F)c1` the remaining binding was 52.2% (cell-free assay, competition with immobilised ligand; 0.1 µM).
For `C=CC(=O)N1CCC(C(=O)NCC(=O)N2CCN(c3nc(-c4cnc(N)nc4C(F)F)nc(N4CCOCC4)n3)CC2)CC1`, the remaining binding was 99% (binding, competition with immobilised ligand; 1 µM).
With `CC(=O)c1c(NS(C)(=O)=O)c2cc(-c3ccc(Cl)cc3)c(-c3ccc(Cl)cc3Cl)nc2n(C)c1=O` the remaining binding was 65% (cell-free assay, competition with immobilised ligand; 1 µM).
With `C[C@@H]1CCN(c2nccc(-c3cnn4ncccc34)n2)C1` the remaining binding was 100% (binding; 1 µM).
`O=C(N[C@H]1CCCCC/C=C\C2C[C@@]2(C(=O)O)NC(=O)[C@@H]2C[C@@H](Oc3ccncc3)CN2C1=O)OC1CCCC1` (some centres unmarked) gave a remaining binding of 100% (binding, competition with immobilised ligand; 1 µM).
For `COc1cc(Nc2nccc(-c3cnn4nc(OC)ccc34)n2)cc(C(F)(F)F)c1`, the remaining binding was 50% (binding, competition with immobilised ligand; 1 µM).
